Reference: ChEMBL document CHEMBL1938370, “Structure-activity relationship studies of sulfonylpiperazine analogues as novel negative allosteric modulators of human neuronal nicotinic receptors” (J Med Chem, 2011)
The source made the active and inactive calls. No cut-off for these calls is given here.

Columns and labels:
[1] = biological target: T1, Neuronal acetylcholine receptor; alpha3/beta4 (Homo sapiens, UniProt P30926+P32297); experiment: Agonist activity at human nAChR alpha3beta4 expressed in HEK ts201 cells assessed as increase in calcium mobilization at 30 uM measured every 1.5 sec by fluorescence analysis; format: functional, cell-based
T1 sequence (P30926 whole entry): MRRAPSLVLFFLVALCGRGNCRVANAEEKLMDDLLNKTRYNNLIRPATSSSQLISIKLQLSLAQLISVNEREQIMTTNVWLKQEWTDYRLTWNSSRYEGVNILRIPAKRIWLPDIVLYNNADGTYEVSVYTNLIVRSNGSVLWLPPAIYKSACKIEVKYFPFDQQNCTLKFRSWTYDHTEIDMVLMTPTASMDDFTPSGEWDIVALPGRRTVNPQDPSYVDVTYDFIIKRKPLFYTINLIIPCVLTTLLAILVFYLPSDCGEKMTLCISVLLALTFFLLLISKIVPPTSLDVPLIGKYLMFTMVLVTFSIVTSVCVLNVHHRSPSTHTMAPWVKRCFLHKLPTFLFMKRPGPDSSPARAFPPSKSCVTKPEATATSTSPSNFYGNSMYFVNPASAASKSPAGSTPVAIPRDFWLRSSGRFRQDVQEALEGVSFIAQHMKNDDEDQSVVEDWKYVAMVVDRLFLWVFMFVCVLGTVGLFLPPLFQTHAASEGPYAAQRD
T1 sequence (P32297 whole entry): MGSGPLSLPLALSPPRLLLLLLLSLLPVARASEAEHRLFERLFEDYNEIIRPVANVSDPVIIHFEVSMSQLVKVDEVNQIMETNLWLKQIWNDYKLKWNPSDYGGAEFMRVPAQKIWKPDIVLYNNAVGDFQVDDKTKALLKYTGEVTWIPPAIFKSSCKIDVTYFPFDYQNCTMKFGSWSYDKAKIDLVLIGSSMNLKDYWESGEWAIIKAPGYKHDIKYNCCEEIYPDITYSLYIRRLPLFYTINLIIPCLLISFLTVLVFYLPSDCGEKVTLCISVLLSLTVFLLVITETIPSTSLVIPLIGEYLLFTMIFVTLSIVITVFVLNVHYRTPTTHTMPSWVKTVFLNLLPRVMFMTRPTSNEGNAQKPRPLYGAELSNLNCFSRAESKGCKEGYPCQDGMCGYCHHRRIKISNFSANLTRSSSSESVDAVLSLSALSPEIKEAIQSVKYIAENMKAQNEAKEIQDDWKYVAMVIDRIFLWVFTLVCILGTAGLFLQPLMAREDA

[2] = biological target: T2, Neuronal acetylcholine receptor; alpha4/beta2 (Homo sapiens, UniProt P17787+P43681); experiment: Agonist activity at human nAChR alpha4beta2 expressed in HEK ts201 cells assessed as increase in calcium mobilization at 30 uM measured every 1.5 sec by fluorescence analysis; format: functional, cell-based
T2 sequence (P17787 whole entry): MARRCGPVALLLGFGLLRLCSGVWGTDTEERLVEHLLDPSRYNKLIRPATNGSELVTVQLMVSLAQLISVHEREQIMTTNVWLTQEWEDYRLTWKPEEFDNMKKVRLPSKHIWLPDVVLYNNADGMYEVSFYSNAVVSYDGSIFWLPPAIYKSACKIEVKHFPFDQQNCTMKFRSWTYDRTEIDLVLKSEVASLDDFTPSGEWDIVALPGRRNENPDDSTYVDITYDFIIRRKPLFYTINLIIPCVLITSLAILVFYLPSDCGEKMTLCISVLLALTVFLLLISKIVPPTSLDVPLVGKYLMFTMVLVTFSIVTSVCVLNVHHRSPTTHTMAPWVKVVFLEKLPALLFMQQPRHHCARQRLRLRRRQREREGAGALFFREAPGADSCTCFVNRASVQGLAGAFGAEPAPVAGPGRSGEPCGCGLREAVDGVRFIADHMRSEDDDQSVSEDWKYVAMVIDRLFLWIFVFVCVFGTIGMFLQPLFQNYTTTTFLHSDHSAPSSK
T2 sequence (P43681 whole entry): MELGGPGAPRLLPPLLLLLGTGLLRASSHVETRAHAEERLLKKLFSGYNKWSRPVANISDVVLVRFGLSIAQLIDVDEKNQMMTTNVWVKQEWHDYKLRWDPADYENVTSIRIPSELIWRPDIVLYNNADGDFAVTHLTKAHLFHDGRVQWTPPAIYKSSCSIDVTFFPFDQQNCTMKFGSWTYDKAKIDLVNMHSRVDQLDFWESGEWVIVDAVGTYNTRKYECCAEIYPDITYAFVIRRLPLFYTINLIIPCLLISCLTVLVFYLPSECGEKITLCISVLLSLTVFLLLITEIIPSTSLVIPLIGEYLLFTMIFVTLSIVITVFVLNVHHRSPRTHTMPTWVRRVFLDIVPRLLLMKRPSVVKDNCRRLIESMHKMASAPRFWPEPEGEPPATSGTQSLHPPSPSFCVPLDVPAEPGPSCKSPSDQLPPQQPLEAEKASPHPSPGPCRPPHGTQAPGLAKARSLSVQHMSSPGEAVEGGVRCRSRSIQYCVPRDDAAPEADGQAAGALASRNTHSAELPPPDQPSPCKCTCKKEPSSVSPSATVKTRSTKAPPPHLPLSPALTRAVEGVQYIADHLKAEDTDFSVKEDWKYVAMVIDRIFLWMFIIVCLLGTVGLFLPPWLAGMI

[3] = biological target: T1, Neuronal acetylcholine receptor; alpha3/beta4; experiment: Negative allosteric modulation of human nAChR alpha3beta4 expressed in HEK ts201 cells assessed as decrease in epibatidine-induced calcium mobilization up to 100 uM measured every 1.5 sec by fluorescence analysis; format: cell-based
How it was run: (§1)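 HEK ts201 cells stably expressing human α4β2 or α3β4 nAChRs were plated on poly-L-ornithine-coated wells at 2.0–2.3 × 10^5 cells/well and used ~24 h later. They were washed with HEPES-buffered Krebs and loaded with 50% Calcium 5 NW dye for 1 h at 24 °C in the dark. Test compound was given at 6 concentrations across 0.1–100 µM, with final DMSO 1% at the top concentration. The agonist was 1 µM epibatidine, and fluorescence (ex 485/em 525 nm) was read every ~1.5 s.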

[4] = biological target: T2, Neuronal acetylcholine receptor; alpha4/beta2; experiment: Negative allosteric modulation of human nAChR alpha4beta2 expressed in HEK ts201 cells assessed as decrease in epibatidine-induced calcium mobilization up to 100 uM measured every 1.5 sec by fluorescence analysis; format: cell-based; how it was run: as §1
[5] = biological target: T2, Neuronal acetylcholine receptor; alpha4/beta2; experiment: Negative allosteric modulation of human nAChR alpha4beta2 expressed in HEK ts201 cells assessed as inhibition of epibatidine-induced calcium mobilization measured every 1.5 sec by fluorescence analysis; format: cell-based; how it was run: as §1
[6] = biological target: T1, Neuronal acetylcholine receptor; alpha3/beta4; experiment: Negative allosteric modulation of human nAChR alpha3beta4 expressed in HEK ts201 cells assessed as inhibition of epibatidine-induced calcium mobilization measured every 1.5 sec by fluorescence analysis; format: cell-based; how it was run: as §1
[7] = biological target: T2, Neuronal acetylcholine receptor; alpha4/beta2; experiment: Noncompetitive inhibition of human nAChR alpha4beta2 expressed in HEK ts201 cells assessed as inhibition of epibatidine-induced calcium mobilization at 30 uM measured every 1.5 sec by fluorescence analysis; format: cell-based
How it was run: (§2)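 Epibatidine concentration-response curves were run with and without 30 µM modulator in HEK ts201 cells expressing human α4β2 or α3β4 nAChRs. Cells were loaded with Calcium 5 NW dye for 1 h at 24 °C in HEPES-buffered Krebs, and fluorescence (ex 485/em 525 nm) was monitored every ~1.5 s.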

[8] = biological target: T1, Neuronal acetylcholine receptor; alpha3/beta4; experiment: Noncompetitive inhibition of human nAChR alpha3beta4 expressed in HEK ts201 cells assessed as inhibition of epibatidine-induced calcium mobilization at 30 uM measured every 1.5 sec by fluorescence analysis; format: cell-based; how it was run: as §2
[9] = biological target: T1, Neuronal acetylcholine receptor; alpha3/beta4; experiment: Negative allosteric modulation of human nAChR alpha3beta4 expressed in HEK ts201 cells assessed as inhibition of epibatidine-induced calcium mobilization at 0.1 to 100 uM measured every 1.5 sec by fluorescence analysis; format: cell-based; how it was run: as §1
[10] = biological target: T2, Neuronal acetylcholine receptor; alpha4/beta2; experiment: Negative allosteric modulation of human nAChR alpha4beta2 expressed in HEK ts201 cells assessed as inhibition of epibatidine-induced calcium mobilization at 0.1 to 100 uM measured every 1.5 sec by fluorescence analysis; format: cell-based; how it was run: as §1
[11] = biological target: T2, Neuronal acetylcholine receptor; alpha4/beta2; experiment: Relative selectivity, ratio of IC50 for human nAChR alpha3beta4 expressed in HEK ts201 cells to IC50 for human nAChR alpha4beta2 expressed in HEK ts201 cells; format: cell-based

Activity [1] | Activity [2] | IC50 [5] [µM] | IC50 [6] [µM] | Structure (SMILES) | other results
inactive | inactive |  |  | O=C(CN1CCN(S(=O)(=O)c2cccnc2)CC1)Nc1cc[nH]n1 | 
inactive | inactive |  |  | O=C(CN1CCN(S(=O)(=O)c2ccc(F)cc2)CC1)Nc1ccc(F)cc1 | 
inactive | inactive |  |  | O=C(CN1CCN(S(=O)(=O)c2ccccc2F)CC1)Nc1cc[nH]n1 | 
inactive | inactive |  |  | O=C(CN1CCN(S(=O)(=O)c2ccc(F)cc2)CC1)Nc1ccccc1 | 
inactive | inactive | 8 | 13.6 | O=C(CN1CCN(S(=O)(=O)c2ccccc2F)CC1)Nc1ccc(F)cc1 | 
inactive | inactive |  |  | COc1ccc(NC(=O)CN2CCN(S(=O)(=O)c3ccc(F)cc3)CC2)cc1 | 
inactive | inactive |  |  | O=C(CN1CCN(S(=O)(=O)c2ccc(F)cc2)CC1)Nc1ccc2[nH]ncc2c1 | 
inactive | inactive |  |  | O=C(CN1CCN(S(=O)(=O)c2ccc(F)cc2)CC1)Nc1ccccc1F | inhibition [7]: Active; inhibition [8]: Active
inactive | inactive | 12.2 | 23.8 | O=C(CN1CCN(S(=O)(=O)c2ccc(F)cc2)CC1)Oc1ccccc1-c1ccccc1 | 
inactive | inactive |  | 95 | COc1ccc(NC(=O)CN2CCN(S(=O)(=O)c3cccnc3)CC2)cc1 | IC50 [4]: > 100 µM
inactive | inactive | 12.4 | 11.2 | COC(=O)c1ccc(NC(=O)CN2CCN(S(=O)(=O)c3ccccc3F)CC2)cc1 | 
inactive | inactive |  |  | O=C(CN1CCN(S(=O)(=O)c2ccccc2F)CC1)Nc1ccccc1F | Ratio IC50 [11]: 12
inactive | inactive | 9.6 | 16.4 | O=C(CN1CCN(S(=O)(=O)c2ccccc2)CC1)Nc1ccccc1 | 

The next lines start with the compound.

Structure (SMILES) | Activity [1] | Activity [2] | IC50 [5] [µM] | IC50 [6] [µM] | other results
O=C(CN1CCN(S(=O)(=O)c2ccccc2F)CC1)Nc1ccc(C(=O)O)cc1 | inactive | inactive |  |  | IC50 [3]: > 100 µM; IC50 [4]: > 100 µM
COc1ccc(S(=O)(=O)N2CCN(CC(=O)Nc3ccccc3F)CC2)cc1 | inactive | inactive | 13.4 | 15.4 | 
COc1ccc(S(=O)(=O)N2CCN(CC(=O)Nc3ccc(F)cc3)CC2)cc1 | inactive | inactive | 23.6 | 17.1 | 
O=C(CN1CCN(S(=O)(=O)c2ccccc2F)CC1)Oc1ccccc1-c1ccccc1 | inactive | inactive | 20.9 | 23.5 | 
O=C(CN1CCN(S(=O)(=O)c2cccnc2)CC1)Nc1ccn[nH]1 |  |  | 83 |  | IC50 [3]: > 100 µM
O=S(=O)(c1ccc(F)cc1)N1CCNCC1 |  |  |  |  | Activity [9]: inactive; Activity [10]: inactive
O=C(CN1CCN(S(=O)(=O)c2ccc(F)cc2)CC1)Nc1cc[nH]n1 | inactive | inactive |  |  | 
O=C(CN1CCN(S(=O)(=O)c2ccccc2)CC1)Nc1ccccc1F | inactive | inactive | 4.1 | 4.6 | 
O=C(CN1CCN(S(=O)(=O)c2ccccc2F)CC1)Nc1ccn[nH]1 |  |  |  |  | IC50 [3]: > 100 µM; IC50 [4]: > 100 µM
O=C(CN1CCN(S(=O)(=O)c2cccnc2)CC1)Nc1ccccc1F | inactive | inactive | 20.3 | 49.6 | 
COc1ccc(NC(=O)CN2CCN(S(=O)(=O)c3ccccc3F)CC2)cc1 | inactive | inactive | 17.1 | 19.1 | Ratio IC50 [11]: 1.1
